Assay results published in ChEMBL document CHEMBL4024749, “Discovery of 3,5-Diphenyl-4-methyl-1,3-oxazolidin-2-ones as Novel, Potent, and Orally Available Δ-5 Desaturase (D5D) Inhibitors” (J Med Chem, 2017).

What was measured:
[1] = molecular target: Acyl-CoA (8-3)-desaturase (Rattus norvegicus, UniProt Q920R3); experiment: Displacement of [3H]T-3364366 from D5D in rat liver microsomal membrane preincubated for 15 mins followed by radioligand addition measured after 150 mins by TopCount microscintillation counting assay; assay type: cell membranes
Summary of the method: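 Rat liver microsome fraction (30 μg/well) preincubated 15 min with test compound at room temperature in 10 mM Tris-HCl pH 7.5, 100 mM KCl, 10 mM NaF buffer, 200 μL/well; bound ligand trapped on GF/C filters, washed 5× with ice-cold buffer, counted by scintillation. Nonspecific binding with 10 μM unlabeled T-3364366; IC50 from three-parameter logistic fit.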

Liver [2] = experiment: Metabolic stability in human liver microsomes; assay type: ADME, microsome
Liver [3] = experiment: Metabolic stability in mouse liver microsomes; assay type: ADME, microsome
[4] = molecular target: Acyl-CoA (8-3)-desaturase (Homo sapiens, UniProt O60427); experiment: Inhibition of D5D in human HepG2 cells assessed as [14C]AA formation from [14C]DGLA preincubated for 30 mins followed by [14C]eicosatrienoic acid addition measured after 3 hrs by TLC analysis; assay type: cell-based
Summary of the method: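 HepG2 plated at 1 × 10^5 cells/well, cultured overnight in DMEM/10% FBS, PBS-washed, then preincubated 30 min at 37 °C with compound in DMEM with penicillin/streptomycin and 0.3% BSA. 0.1 μCi [14C]eicosatrienoic acid added and cells incubated 3 h at 37 °C; lipids saponified overnight at 55 °C with NaOH, acidified, extracted with chloroform/MeOH, separated by TLC.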

[5] = AUC (0 to 8 hrs) in mouse at 1 mg/kg, po administered as cassette dose; assay type: ADME, organism-based; set-up: time < 8 hr, dose 1 mg/kg, route oral; details: in vivo
[6] = MRT (0 to 8 hrs) in mouse at 1 mg/kg, po administered as cassette dose; assay type: ADME, organism-based; details: in vivo
[7] = Oral bioavailability in mouse at 0.1 mg/kg, iv or 1 mg/kg administered as cassette dose up to 8 hrs; assay type: ADME, organism-based; details: in vivo
Mus musculus [8] = experiment: In vivo inhibition of D5D in C57BL/6J mouse liver assessed as decrease in AA/DGLA ratio by measuring inhibition index at 3 mg/kg, qd administered via oral gavage for 4 days by HPLC analysis relative to control; details: 96 h
[9] = Induction of CYP3A (unknown origin); assay type: ADME; details: human
Mus musculus [10] = experiment: In vivo inhibition of D5D in C57BL/6J mouse liver assessed as decrease in AA/DGLA ratio by measuring inhibition index at 3 mg/kg, qd administered via oral gavage for 4 days by HPLC analysis relative to control; assay type: functional; details: 96 h
Summary of the method: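 Male C57BL/6J mice, 7–9 weeks old, on normal chow, individually caged; 3 mg/kg suspension in 0.5% methylcellulose by gavage each morning at 10 mL/kg for 4 days. Liver taken next morning; phospholipid fraction from about 40 mg tissue labeled, AA and DGLA measured by HPLC; AA/DGLA decrease versus vehicle group taken as 100%.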

CYP2C9 = CYP2C9 (Homo sapiens, UniProt P11712); experiment: Inhibition of CYP2C9 (unknown origin) at 10 uM
[11] = AUC (0 to 8 hrs) in mouse at 0.1 mg/kg, iv or 1 mg/kg, po; assay type: ADME, organism-based; details: in vivo
[12] = MRT (0 to 8 hrs) in mouse at 0.1 mg/kg, iv or 1 mg/kg, po measured; assay type: ADME, organism-based; details: in vivo
Mus musculus [13] = experiment: In vivo inhibition of D5D in ApoE knockout mouse assessed as decrease in AA/DGLA ratio at 0.3 mg/kg, po qd dosed via gavage for 2 weeks by HPLC analysis; assay type: functional; details: 336 h
Summary of the method: (§1)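 ApoE KO mice, 13 weeks old, fed Western diet for 2 weeks; from day after diet start, dosed by gavage each morning at 10 mL/kg with suspension (0.3–3 mg/kg). Livers taken morning after final dose; phospholipid AA and DGLA measured by HPLC after labeling; AA/DGLA decrease relative to vehicle group as 100%.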

Mus musculus [14] = experiment: In vivo inhibition of D5D in ApoE knockout mouse assessed as decrease in AA/DGLA ratio at 1 mg/kg, po qd dosed via gavage for 2 weeks by HPLC analysis; assay type: functional; details: 336 h; summary of the method: as §1
Mus musculus [15] = experiment: In vivo inhibition of D5D in ApoE knockout mouse assessed as decrease in AA/DGLA ratio at 3 mg/kg, po qd dosed via gavage for 2 weeks by HPLC analysis; assay type: functional; details: 336 h; summary of the method: as §1
hERG (KCNH2) = hERG (KCNH2) (Homo sapiens, UniProt Q12809); experiment: Inhibition of human ERG at 10 uM by patch clamp assay
Cytochrome P450 3A4 = Cytochrome P450 3A4 (Homo sapiens, UniProt P08684); experiment: Inhibition of CYP3A4 (unknown origin); assay type: ADME
Cytochrome P450 2C8 = molecular target: T1, Cytochrome P450 2C8 (Homo sapiens, UniProt P10632); experiment: Inhibition of CYP2C8 (unknown origin); assay type: ADME
T1 sequence (P10632 whole entry): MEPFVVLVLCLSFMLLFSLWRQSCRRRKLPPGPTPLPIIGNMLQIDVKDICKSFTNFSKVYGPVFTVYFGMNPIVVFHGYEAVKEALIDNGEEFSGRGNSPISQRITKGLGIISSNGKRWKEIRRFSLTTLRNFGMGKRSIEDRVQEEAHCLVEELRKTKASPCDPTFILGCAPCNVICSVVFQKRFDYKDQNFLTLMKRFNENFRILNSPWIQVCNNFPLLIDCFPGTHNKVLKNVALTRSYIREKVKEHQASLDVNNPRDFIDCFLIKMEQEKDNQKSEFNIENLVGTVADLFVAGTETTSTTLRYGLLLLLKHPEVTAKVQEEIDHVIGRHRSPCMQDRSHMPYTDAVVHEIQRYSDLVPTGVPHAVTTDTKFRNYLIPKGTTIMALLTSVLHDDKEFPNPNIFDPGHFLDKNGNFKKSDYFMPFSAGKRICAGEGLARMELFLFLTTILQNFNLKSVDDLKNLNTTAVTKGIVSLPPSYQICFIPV

Cytochrome P450 2C9 = Cytochrome P450 2C9 (Homo sapiens, UniProt P11712); experiment: Inhibition of CYP2C9 (unknown origin); assay type: ADME
Cytochrome P450 2D6 = Cytochrome P450 2D6 (Homo sapiens, UniProt P10635); experiment: Inhibition of CYP2D6 (unknown origin); assay type: ADME
Canis familiaris = experiment: Cardiotoxicity in dog at 5 mg/kg, iv by ECG analysis; assay type: toxicity, organism-based, Canis lupus familiaris; details: in vivo
[16] = Cmax in dog at 5 mg/kg, iv; assay type: ADME, organism-based, Canis lupus familiaris; set-up: dose 5 mg/kg, route intravenous; details: in vivo
[17] = Cmax in ApoE knockout mouse at 1 mg/kg, po qd dosed via gavage for 2 weeks by HPLC analysis; assay type: ADME, organism-based; set-up: dose 1 mg/kg, route oral; details: in vivo
[18] = Ratio of Cmax in dog ECG model at 5 mg/kg, iv to Cmax in ApoE knockout mouse at 1 mg/kg, po qd dosed via gavage for 2 weeks; assay type: ADME, organism-based; details: in vivo, 336 h
[19] = Drug level in human hepatocytes treated with 5-(4-Fluorophenyl)-3-(3-methoxyphenyl)-1,3-oxazolidin-2-one by LC-MS/MS analysis; assay type: ADME, cell-based, Hepatocyte
[20] = Drug level in mouse hepatocytes treated with 5-(4-Fluorophenyl)-3-(3-methoxyphenyl)-1,3-oxazolidin-2-one by LC-MS/MS analysis; assay type: ADME, cell-based, Hepatocyte

Acyl-CoA (8-3)-desaturase (Homo sapiens, UniProt O60427), sequence (O60427 whole entry): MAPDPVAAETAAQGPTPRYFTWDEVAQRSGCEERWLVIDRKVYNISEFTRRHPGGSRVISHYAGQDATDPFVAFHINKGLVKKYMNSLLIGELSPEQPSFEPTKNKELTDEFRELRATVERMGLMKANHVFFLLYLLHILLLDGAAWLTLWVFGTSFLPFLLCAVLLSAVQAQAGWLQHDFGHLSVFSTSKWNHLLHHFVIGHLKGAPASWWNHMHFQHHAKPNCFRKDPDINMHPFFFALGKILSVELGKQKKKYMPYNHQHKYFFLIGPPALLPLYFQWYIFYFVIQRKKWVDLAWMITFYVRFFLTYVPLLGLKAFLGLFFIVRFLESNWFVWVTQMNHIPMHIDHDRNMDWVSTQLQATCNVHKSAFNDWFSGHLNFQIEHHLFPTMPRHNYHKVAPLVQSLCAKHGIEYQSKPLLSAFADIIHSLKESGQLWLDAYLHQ
Acyl-CoA (8-3)-desaturase (Rattus norvegicus, UniProt Q920R3), sequence (Q920R3 whole entry): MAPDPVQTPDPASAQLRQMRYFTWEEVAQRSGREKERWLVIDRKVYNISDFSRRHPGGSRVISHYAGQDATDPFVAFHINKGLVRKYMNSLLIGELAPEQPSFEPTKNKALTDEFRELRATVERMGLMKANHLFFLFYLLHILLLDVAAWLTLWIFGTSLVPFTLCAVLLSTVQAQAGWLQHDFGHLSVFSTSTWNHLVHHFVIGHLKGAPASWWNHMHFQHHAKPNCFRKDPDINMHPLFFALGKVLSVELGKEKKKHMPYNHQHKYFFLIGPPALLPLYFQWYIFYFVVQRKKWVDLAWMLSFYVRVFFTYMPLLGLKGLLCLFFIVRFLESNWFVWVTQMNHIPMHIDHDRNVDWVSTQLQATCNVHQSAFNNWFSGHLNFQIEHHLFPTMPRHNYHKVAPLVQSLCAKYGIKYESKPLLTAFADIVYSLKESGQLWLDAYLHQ
CYP2C9, sequence (P11712 whole entry): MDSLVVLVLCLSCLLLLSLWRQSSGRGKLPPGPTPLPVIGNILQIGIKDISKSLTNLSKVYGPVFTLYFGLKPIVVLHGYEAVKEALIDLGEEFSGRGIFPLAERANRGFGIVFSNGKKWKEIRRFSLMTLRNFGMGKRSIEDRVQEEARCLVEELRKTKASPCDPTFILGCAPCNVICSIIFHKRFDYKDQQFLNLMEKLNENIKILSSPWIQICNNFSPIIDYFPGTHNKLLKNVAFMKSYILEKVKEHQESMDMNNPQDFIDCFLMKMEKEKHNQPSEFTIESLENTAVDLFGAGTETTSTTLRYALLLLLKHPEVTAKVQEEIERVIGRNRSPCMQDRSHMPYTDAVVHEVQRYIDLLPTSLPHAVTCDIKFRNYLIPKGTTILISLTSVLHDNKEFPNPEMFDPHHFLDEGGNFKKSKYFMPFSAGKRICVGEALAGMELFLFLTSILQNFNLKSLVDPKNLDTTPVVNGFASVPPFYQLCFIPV
hERG (KCNH2), sequence (Q12809 whole entry): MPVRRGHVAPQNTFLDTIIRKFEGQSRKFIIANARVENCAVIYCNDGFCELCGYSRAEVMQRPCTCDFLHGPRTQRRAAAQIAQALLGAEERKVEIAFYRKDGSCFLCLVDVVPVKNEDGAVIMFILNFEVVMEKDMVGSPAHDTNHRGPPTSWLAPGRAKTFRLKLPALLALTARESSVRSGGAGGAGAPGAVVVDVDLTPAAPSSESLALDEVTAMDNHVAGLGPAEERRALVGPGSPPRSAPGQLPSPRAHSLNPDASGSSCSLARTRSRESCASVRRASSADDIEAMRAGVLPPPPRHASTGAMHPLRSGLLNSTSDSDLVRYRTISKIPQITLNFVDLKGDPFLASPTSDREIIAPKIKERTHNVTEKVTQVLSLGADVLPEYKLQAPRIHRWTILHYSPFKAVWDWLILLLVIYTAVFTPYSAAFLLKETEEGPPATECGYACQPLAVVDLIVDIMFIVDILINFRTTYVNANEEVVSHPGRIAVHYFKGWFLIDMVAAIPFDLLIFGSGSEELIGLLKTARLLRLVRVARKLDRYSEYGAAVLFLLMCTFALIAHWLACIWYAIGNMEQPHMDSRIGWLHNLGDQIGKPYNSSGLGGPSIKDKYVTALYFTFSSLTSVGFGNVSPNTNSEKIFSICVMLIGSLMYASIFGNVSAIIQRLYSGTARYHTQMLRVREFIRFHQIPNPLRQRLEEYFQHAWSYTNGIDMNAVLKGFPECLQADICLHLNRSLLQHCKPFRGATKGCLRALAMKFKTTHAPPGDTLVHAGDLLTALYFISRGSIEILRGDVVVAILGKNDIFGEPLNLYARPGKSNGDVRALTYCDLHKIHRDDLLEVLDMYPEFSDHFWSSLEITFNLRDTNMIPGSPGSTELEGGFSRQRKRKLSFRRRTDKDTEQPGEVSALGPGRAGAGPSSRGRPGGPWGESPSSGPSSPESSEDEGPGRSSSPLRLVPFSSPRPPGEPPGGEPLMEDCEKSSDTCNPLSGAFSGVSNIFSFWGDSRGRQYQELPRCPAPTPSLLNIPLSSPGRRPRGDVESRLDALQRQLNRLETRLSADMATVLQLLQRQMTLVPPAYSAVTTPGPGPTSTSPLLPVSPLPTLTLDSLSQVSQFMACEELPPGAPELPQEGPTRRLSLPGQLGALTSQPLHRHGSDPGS
Cytochrome P450 3A4, sequence (P08684 whole entry): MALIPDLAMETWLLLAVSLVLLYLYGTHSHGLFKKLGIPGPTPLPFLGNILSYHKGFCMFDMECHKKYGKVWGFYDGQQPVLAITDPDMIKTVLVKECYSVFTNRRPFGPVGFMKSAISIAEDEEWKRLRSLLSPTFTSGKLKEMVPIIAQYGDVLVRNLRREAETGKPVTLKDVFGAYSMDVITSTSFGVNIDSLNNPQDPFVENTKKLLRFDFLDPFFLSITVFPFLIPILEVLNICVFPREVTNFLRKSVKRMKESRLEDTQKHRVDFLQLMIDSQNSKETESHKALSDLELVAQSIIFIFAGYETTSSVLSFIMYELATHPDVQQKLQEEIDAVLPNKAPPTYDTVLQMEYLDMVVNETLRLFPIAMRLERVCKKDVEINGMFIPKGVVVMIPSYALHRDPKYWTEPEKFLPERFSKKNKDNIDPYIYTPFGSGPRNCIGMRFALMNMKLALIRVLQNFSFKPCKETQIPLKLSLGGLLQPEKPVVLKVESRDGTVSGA
Cytochrome P450 2C9, sequence (P11712 whole entry): as the sequence (P11712 whole entry) above
Cytochrome P450 2D6, sequence (P10635 whole entry): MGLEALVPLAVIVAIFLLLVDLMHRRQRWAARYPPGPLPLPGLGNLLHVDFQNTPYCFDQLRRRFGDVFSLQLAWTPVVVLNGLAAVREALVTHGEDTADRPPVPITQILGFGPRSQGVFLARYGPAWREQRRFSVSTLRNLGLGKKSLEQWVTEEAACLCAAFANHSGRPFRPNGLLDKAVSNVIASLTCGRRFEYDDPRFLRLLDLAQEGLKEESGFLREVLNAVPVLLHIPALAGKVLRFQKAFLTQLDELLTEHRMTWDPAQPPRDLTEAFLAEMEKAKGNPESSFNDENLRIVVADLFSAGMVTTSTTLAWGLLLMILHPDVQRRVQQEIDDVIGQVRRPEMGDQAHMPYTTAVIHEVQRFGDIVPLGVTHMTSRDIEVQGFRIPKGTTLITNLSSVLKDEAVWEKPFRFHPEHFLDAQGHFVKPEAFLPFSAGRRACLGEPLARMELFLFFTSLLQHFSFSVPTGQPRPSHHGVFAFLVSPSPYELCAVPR

C[C@@H]1[C@H](c2ccc(F)cc2)OC(=O)N1c1cccc(C#N)c1 (racemic)
IC50 [1]: 0.41 µM
Stability (Liver [2]): 21 µL/min/mg
Stability (Liver [3]): 7 µL/min/mg

N#Cc1cccc(N2CC(c3ccc(F)cc3)OC2=O)c1 (racemic)
IC50 [1]: 0.078 µM
IC50 [4]: 0.17 µM
Stability (Liver [3]): 94 µL/min/mg

COc1ccc(CN(C)C(=O)c2ccc3c(c2)OCO3)c(OC)c1
IC50 [1]: 0.31 µM

O=C1OC(c2ccc(F)cc2)CN1c1cccc(Cl)c1 (racemic)
IC50 [1]: 0.023 µM
IC50 [4]: 0.055 µM
Stability (Liver [2]): 72 µL/min/mg

C[C@H]1[C@H](c2ccc(F)cc2)OC(=O)N1c1cc(F)cc(C#N)c1 (racemic)
IC50 [1]: 0.004 µM
IC50 [4]: 0.0037 µM
AUC(0-t) at 8 h [5]: 1.2 µg·h/mL
MRT last [6]: 3.8 h
bioavailability [7]: 61%
inhibition in vivo at 3 mg/kg (Mus musculus [8]): 63%

N#Cc1cccc(N2C[C@H](c3ccc(F)cc3)OC2=O)c1
IC50 [1]: 0.049 µM
IC50 [4]: 0.06 µM
Stability (Liver [2]): 4 µL/min/mg
Stability (Liver [3]): 50 µL/min/mg

C[C@H]1[C@H](c2ccc(F)cc2)OC(=O)N1c1cc(C#N)cc(C#N)c1
Activity [9]: Not Active
IC50 [1]: 0.0015 µM
IC50 [4]: 0.0015 µM
inhibition in vivo at 3 mg/kg (Mus musculus [10]): 74%
inhibition at 10 µM (CYP2C9): 28.5%
AUC(0-t) [11]: 0.891 µg·h/mL
MRT last [12]: 4 h
bioavailability [7]: 53.3%
inhibition in vivo at 0.3 mg/kg (Mus musculus [13]): 61%
inhibition in vivo at 1 mg/kg (Mus musculus [14]): 67%
inhibition in vivo at 3 mg/kg (Mus musculus [15]): 66%
inhibition at 10 µM (hERG (KCNH2)): 30.7%
inhibition (INH) (Cytochrome P450 3A4): Not Active
inhibition (INH) (Cytochrome P450 2C8): Not Active
inhibition (INH) (Cytochrome P450 2C9): Not Active
inhibition (INH) (Cytochrome P450 2D6): Not Active
Activity (Canis familiaris): Non-Toxic
Cmax [16]: 7.15 µg/mL
Cmax [17]: 0.28 µg/mL
Ratio [18]: > 25

CC1(C)C(c2ccc(F)cc2)OC(=O)N1c1cccc(C#N)c1 (racemic)
IC50 [1]: 0.45 µM

C[C@@H]1[C@@H](c2ccc(F)cc2)OC(=O)N1c1cccc(C#N)c1
IC50 [1]: 5.8 µM

O=C1OC(c2ccccc2)CN1Cc1cc(O)c(Cl)cc1Cl (racemic)
IC50 [1]: 0.012 µM
IC50 [4]: 1.1 µM

O=C1OC(c2ccc(F)cc2)CN1c1cccc(O)c1 (centres undefined)
Drug metabolism [19]: Metabolite_Detected

N#Cc1cccc(N2C[C@@H](c3ccc(F)cc3)OC2=O)c1
IC50 [1]: > 10 µM

O=C1OC(c2ccc(F)cc2)CN1c1ccccc1 (racemic)
IC50 [1]: 0.15 µM
IC50 [4]: 0.19 µM
Stability (Liver [2]): 45 µL/min/mg

COc1ccc(OC)c(N2CC(c3ccc(F)cc3)OC2=O)c1 (racemic)
IC50 [1]: 0.013 µM
IC50 [4]: 0.018 µM

Cn1c(=O)n(Cc2cc(O)c(Cl)cc2Cl)c2ccccc21
IC50 [1]: 0.039 µM

O=C1OC(c2ccc(F)cc2)CN1c1cccc(O[C@@H]2O[C@H](CO)[C@@H](O)[C@H](O)[C@H]2O)c1 (some centres undefined)
Drug metabolism [19]: Metabolite_Detected
Drug metabolism [20]: Metabolite_Detected

O=C1OC(c2ccc(F)cc2)CN1c1cccc(F)c1 (racemic)
IC50 [1]: 0.051 µM
IC50 [4]: 0.17 µM
Stability (Liver [2]): 81 µL/min/mg

O=C1OC(c2ccc(F)cc2)CN1c1cccc(OS(=O)(=O)O)c1 (centres undefined)
Drug metabolism [19]: Metabolite_Detected
Drug metabolism [20]: Metabolite_Detected

C[C@H]1[C@H](c2ccc(F)cc2)OC(=O)N1c1cccc(C#N)c1
IC50 [1]: 0.0053 µM
IC50 [4]: 0.0087 µM
Stability (Liver [3]): 24 µL/min/mg
AUC(0-t) at 8 h [5]: 2.08 µg·h/mL
MRT last [6]: 3.4 h
bioavailability [7]: 87.2%
inhibition in vivo at 3 mg/kg (Mus musculus [8]): 42%

COc1ccc(OC)c(N2CCN(C(=O)c3ccc(Cl)cc3)C(C)C2=O)c1 (racemic)
IC50 [1]: 0.36 µM

O=C1OC(c2ccc(F)cc2)CN1Cc1ccc(Cl)cc1Cl (racemic)
IC50 [1]: 0.079 µM
IC50 [4]: 0.15 µM

CCn1cc(C(=O)N(C)C(C)c2ccc(F)cc2)c2ccccc21 (racemic)
IC50 [1]: 0.047 µM

C[C@H]1[C@H](c2ccc(F)cc2)OC(=O)N1c1cc(Cl)cc(C#N)c1
IC50 [1]: < 0.001 µM
IC50 [4]: 0.00052 µM
inhibition in vivo at 3 mg/kg (Mus musculus [10]): 71%
inhibition at 10 µM (CYP2C9): 44.2%
AUC(0-t) [11]: 0.974 µg·h/mL
MRT last [12]: 4.2 h
bioavailability [7]: 74.4%

C[C@H]1[C@H](c2ccc(F)cc2)OC(=O)N1c1cccc(C#N)c1 (racemic)
IC50 [1]: 0.013 µM
IC50 [4]: 0.0089 µM
